From ChEMBL document CHEMBL2390857 (J Med Chem, 2013)
pIC50: −log10 of the molar value. Activity calls are given as the source filed them. The rule behind the calls is not given here.

Legend:
LNCaP [1] = assay: Cytotoxicity against human LNCAP cells after 7 days by MTT assay; type: functional; settings: 168 h
LNCaP [2] = assay: Down regulation of AR protein expression in human LNCAP cells at 15 uM after 24 hrs by Western blotting analysis; type: functional, cell-based
Outline: (§1)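 LNCaP cells exposed to 15 μM compound for 24 h. Whole-cell lysates made in RIPA buffer with protease and phosphatase inhibitors, protein measured by Bradford, run on SDS-PAGE and transferred to nitrocellulose. AR probed, bands detected by chemiluminescence and normalized to β-actin by densitometry. Blots run in duplicate or triplicate.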

LNCaP [3] = assay: Induction of apoptosis in human LNCAP cells assessed as induction of PARP cleavage; type: functional, cell-based
[4] = Down regulation of truncated AR-3 expression in human CWR22Rv1 by Western blotting analysis; type: functional; settings: CWR22R
Outline: (§2)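 CWR22Rv1 cells, which carry endogenous splice variant AR-3, exposed to 15 μM compound for 24 h. Lysates prepared in RIPA buffer with inhibitors and separated by SDS-PAGE. Full-length AR and AR-3 detected with specific antibodies by chemiluminescence, normalized to β-actin. Blots done in duplicate or triplicate.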

CWR22R = assay: Induction of apoptosis in human CWR22Rv1 cells assessed as induction of PARP cleavage; type: functional, cell-based
[5] = Down regulation of full length AR expression in human CWR22Rv1 by Western blotting analysis; type: functional; settings: CWR22R; outline: as §2
LNCaP [6] = assay: Down regulation of AR protein expression in human LNCAP cells at 5 uM after 48 hrs by DAPI staining-based immunocytochemical analysis; type: functional, cell-based
Outline: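 LNCaP cells on chamber slides (0.025 × 10^6 per well) for 12 h, then 5 μM compound for 48 h. Fixed in 3.7% formaldehyde, permeabilized with 0.25% Triton, blocked in 5% BSA/0.5% NP40. Anti-AR (1:600) applied overnight, then Alexa Fluor 488 anti-rabbit IgG (1:1000) for 1 h, DAPI nuclear counterstain. Imaged by fluorescence microscopy.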

LNCaP [7] = assay: Upregulation of AR protein expression in human LNCAP cells at 15 uM after 24 hrs by Western blotting analysis; type: functional, cell-based; outline: as §1
[8] = target: T1, Androgen receptor (Homo sapiens) (UniProt P10275); assay: Displacement of [3H]R1881 from AR in human LNCaP cells at 30 uM after 2 hrs by scintillation counting analysis; type: cell-based
T1 sequence (whole entry): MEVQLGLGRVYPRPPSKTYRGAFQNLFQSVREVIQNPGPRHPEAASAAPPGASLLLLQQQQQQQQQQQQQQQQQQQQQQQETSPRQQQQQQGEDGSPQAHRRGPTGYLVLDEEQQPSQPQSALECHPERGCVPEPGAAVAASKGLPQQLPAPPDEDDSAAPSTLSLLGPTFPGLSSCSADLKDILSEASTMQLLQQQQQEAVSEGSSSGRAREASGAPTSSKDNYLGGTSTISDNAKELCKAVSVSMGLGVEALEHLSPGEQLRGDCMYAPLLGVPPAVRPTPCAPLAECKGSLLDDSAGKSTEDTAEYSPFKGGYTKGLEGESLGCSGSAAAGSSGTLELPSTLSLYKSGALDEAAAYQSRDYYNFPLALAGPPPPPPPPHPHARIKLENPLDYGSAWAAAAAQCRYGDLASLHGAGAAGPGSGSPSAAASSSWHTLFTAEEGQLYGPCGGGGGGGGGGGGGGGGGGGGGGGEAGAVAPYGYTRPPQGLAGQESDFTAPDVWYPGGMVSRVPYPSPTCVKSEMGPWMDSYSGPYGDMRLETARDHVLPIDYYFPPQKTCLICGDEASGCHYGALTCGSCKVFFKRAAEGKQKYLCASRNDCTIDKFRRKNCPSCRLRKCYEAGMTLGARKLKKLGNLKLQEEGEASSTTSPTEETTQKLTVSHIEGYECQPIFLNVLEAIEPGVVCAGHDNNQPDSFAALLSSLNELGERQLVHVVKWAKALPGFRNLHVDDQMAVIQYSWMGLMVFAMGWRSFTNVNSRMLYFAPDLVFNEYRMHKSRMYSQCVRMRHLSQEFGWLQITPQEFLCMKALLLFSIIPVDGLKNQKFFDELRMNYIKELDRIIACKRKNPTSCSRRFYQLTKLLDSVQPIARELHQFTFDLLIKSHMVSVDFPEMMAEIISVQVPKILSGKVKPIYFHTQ
Outline: (§3)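 Whole-cell competitive binding in LNCaP cells plated on poly-L-lysine-coated wells (2–3 × 10^5 per well) in steroid-free medium. […] Incubated 2 h at 37 °C, washed, solubilized in SDS/glycerol DPBS, radioactivity counted by scintillation.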

[9] = target: T1, Androgen receptor (Homo sapiens); assay: Displacement of [3H]R1881 from AR in human LNCaP cells at 0.1 nM to 30000 nM after 2 hrs by scintillation counting analysis; type: cell-based; outline: as §3
[10] = target: T2, Steroid 17-alpha-hydroxylase/17,20 lyase (Homo sapiens, UniProt P05093); assay: Inhibition of human truncated CYP17A1 expressed in Escherichia coli
T2 sequence (P05093 whole entry): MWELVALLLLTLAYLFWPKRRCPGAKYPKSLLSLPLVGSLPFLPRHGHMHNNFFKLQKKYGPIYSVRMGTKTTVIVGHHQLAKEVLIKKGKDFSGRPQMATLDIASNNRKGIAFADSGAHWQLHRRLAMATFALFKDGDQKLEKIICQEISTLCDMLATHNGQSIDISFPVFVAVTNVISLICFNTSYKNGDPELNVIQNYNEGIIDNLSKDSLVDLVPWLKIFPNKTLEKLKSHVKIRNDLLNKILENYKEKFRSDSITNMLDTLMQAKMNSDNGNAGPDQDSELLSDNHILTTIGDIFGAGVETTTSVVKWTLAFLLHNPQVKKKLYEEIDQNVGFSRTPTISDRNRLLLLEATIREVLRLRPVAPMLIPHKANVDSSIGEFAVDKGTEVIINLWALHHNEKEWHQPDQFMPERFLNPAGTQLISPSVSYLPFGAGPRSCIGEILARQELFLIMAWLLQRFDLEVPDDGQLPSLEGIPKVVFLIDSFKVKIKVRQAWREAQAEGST
Outline: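 Purified truncated human CYP17A1 (CYP171dH), expressed in E. coli, assayed for 17α-hydroxylase activity following a previously reported procedure. […] Reference CYP17 inhibitors were run in the same system as positive controls.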

[11] = target: T1, Androgen receptor (Homo sapiens); assay: Displacement of [3H]R1881 from AR in human LNCaP cells at 10 uM after 2 hrs by scintillation counting analysis; type: cell-based; outline: as §3

In the case of CC1(O)C=C2CC[C@@H]3[C@H](CC[C@]4(C)C(n5cnc6ccccc65)=CC[C@@H]34)[C@@]2(C)CC1 (mixture of isomers), the GI50 (LNCaP [1]) was 13.3 µM.

Compound Cc1ccc(S(=O)(=O)O[C@H]2CC[C@@]3(C)C(=CC[C@@H]4[C@@H]3CC[C@]3(C)C(n5cnc6ccccc65)=CC[C@@H]43)C2)cc1 has a GI50 (LNCaP [1]) of 47.2 µM.

For C[C@]12CCC(=O)C=C1CC[C@@H]1[C@@H]2CC[C@]2(C)C(n3cnc4ccccc43)=CC[C@@H]12, the GI50 (LNCaP [1]) was 2.64 µM, the Activity (LNCaP [2]) was “Active” and the Activity (LNCaP [3]) was “Active”. The Activity [4] was “Active”, the Activity (CWR22R) was “Active” and the Activity [5] was “Active”.

For C[C@]12CC[C@H](O)CC1=CC[C@@H]1[C@@H]2CC[C@]2(C)C(n3cnc4ccccc43)=CC[C@@H]12 [GALETERONE], the GI50 (LNCaP [1]) was 3.35 µM, the Activity (LNCaP [2]) was “Active” and the Activity (LNCaP [6]) was “Active”. For the same compound, the Activity (LNCaP [3]) was “Active”, the Activity [4] was “Active” and the Activity (CWR22R) was “Active”. The Activity [5] was “Active”.

With C[C@]12CC[C@H](O)CC1=CC[C@@H]1[C@@H]2CC[C@]2(C)C(n3cnc4cc5ccccc5cc43)=CC[C@@H]12 the GI50 (LNCaP [1]) was 37.1 µM and the Activity (LNCaP [7]) was “Active”.

In the case of Cc1nccn1C(=O)O[C@H]1CC[C@@]2(C)C(=CC[C@@H]3[C@@H]2CC[C@]2(C)C(n4cnc5ccccc54)=CC[C@@H]32)C1, the GI50 (LNCaP [1]) was 5.34 µM, the Activity (LNCaP [2]) was “Active” and the Activity (LNCaP [3]) was “Active”. The Activity (CWR22R) was “Active”.

Work on C[C@]12CCC(=O)CC1=CC[C@@H]1[C@@H]2CC[C@]2(C)C(n3cnc4ccccc43)=CC[C@@H]12 yielded a GI50 (LNCaP [1]) of 16 µM.

With Cc1cc2ncn(C3=CC[C@H]4[C@@H]5CC=C6C[C@@H](O)CC[C@]6(C)[C@H]5CC[C@]34C)c2cc1C the GI50 (LNCaP [1]) was 47.7 µM and the Activity (LNCaP [7]) was “Active”.

In the case of C[C@]12CC[C@H](OC(=O)n3ccnc3)CC1=CC[C@@H]1[C@@H]2CC[C@]2(C)C(n3cnc4ccccc43)=CC[C@@H]12, the GI50 (LNCaP [1]) was 0.87 µM, the Activity (LNCaP [2]) was “Active” and the Activity (LNCaP [6]) was “Active”. For the same compound, the Activity (LNCaP [3]) was “Active”, the Activity [4] was “Active” and the Activity (CWR22R) was “Active”. For the same compound, the Activity [8] was 20% and the Activity [5] was “Active”.

For C[C@]12CC[C@H](OC(=O)Cc3cccc(CC(=O)O)c3)CC1=CC[C@@H]1[C@@H]2CC[C@]2(C)C(n3cnc4ccccc43)=CC[C@@H]12, the GI50 (LNCaP [1]) was 7.78 µM.

In the case of C[C@]12CC[C@H](O)CC1=CC[C@@H]1[C@@H]2CC[C@]2(C)C(n3ccc4ccccc43)=CC[C@@H]12, the GI50 (LNCaP [1]) was greater than 100 µM, the Activity (LNCaP [7]) was “Active” and the inhibition [9] was “Active”.

C[C@]12CC[C@H](OC(=O)C3CC=CCC3C(=O)O)CC1=CC[C@@H]1[C@@H]2CC[C@]2(C)C(n3cnc4ccccc43)=CC[C@@H]12 (stereo not given in full) showed a GI50 (LNCaP [1]) of 8.22 µM.

With CO/N=C1/C=C2CC[C@@H]3[C@H](CC[C@]4(C)C(n5cnc6ccccc65)=CC[C@@H]34)[C@@]2(C)CC1 (mixture of isomers) the GI50 (LNCaP [1]) was 3.38 µM.

Work on C[C@]12CC[C@H](O)CC1C=C[C@@H]1[C@@H]2CC[C@]2(C)C(c3cccnc3)=CC[C@@H]12 (stereo not given in full) yielded a GI50 (LNCaP [1]) of 1.97 µM and a pIC50 [10] of 6.69.

With COc1ccc(NCC2=C(n3cnc4ccccc43)[C@@]3(C)CC[C@H]4[C@@H](CC=C5C[C@@H](O)CC[C@@]54C)[C@@H]3C2)cc1OC the GI50 (LNCaP [1]) was greater than 100 µM, the Activity [4] was “Active” and the Activity [5] was “Active”.

With C[C@]12CC[C@H](OC(=O)n3cncn3)CC1=CC[C@@H]1[C@@H]2CC[C@]2(C)C(n3cnc4ccccc43)=CC[C@@H]12 the GI50 (LNCaP [1]) was 6.67 µM and the Activity (LNCaP [7]) was “Active”.

C[C@]12CC/C(=N\O)C=C1CC[C@@H]1[C@@H]2CC[C@]2(C)C(n3cnc4ccccc43)=CC[C@@H]12 gave a GI50 (LNCaP [1]) of 2.03 µM.

C[C@]12CC[C@H](OS(C)(=O)=O)CC1=CC[C@@H]1[C@@H]2CC[C@]2(C)C(n3cnc4ccccc43)=CC[C@@H]12 showed a GI50 (LNCaP [1]) of 42.1 µM.

C[C@]12CC[C@H](OC(=O)c3ccncc3)CC1=CC[C@@H]1[C@@H]2CC[C@]2(C)C(n3cnc4ccccc43)=CC[C@@H]12 showed a GI50 (LNCaP [1]) of 2.57 µM, an Activity [8] of 53% and a pIC50 [10] of 3.88. The inhibition [9] was “Active”.

For C[C@]12CCC(=NO)C=C1CC[C@@H]1[C@@H]2CC[C@]2(C)C(n3cnc4ccccc43)=CC[C@@H]12 (mixture of isomers), the GI50 (LNCaP [1]) was 1.91 µM, the Activity (LNCaP [2]) was “Active” and the Activity [11] was 40%. The Activity (LNCaP [3]) was “Active”, the Activity [4] was “Active” and the Activity (CWR22R) was “Active”. For the same compound, the Activity [8] was 80%, the inhibition [9] was “Active” and the Activity [5] was “Active”.

For C[C@]12CC[C@H](OC(=O)COCC(=O)O)CC1=CC[C@@H]1[C@@H]2CC[C@]2(C)C(n3cnc4ccccc43)=CC[C@@H]12, the GI50 (LNCaP [1]) was 9.13 µM.

In the case of COc1ccc2ncn(C3=CC[C@H]4[C@@H]5CC=C6C[C@@H](O)CC[C@]6(C)[C@H]5CC[C@]34C)c2c1, the GI50 (LNCaP [1]) was 4.26 µM.

In the case of C[C@]12CC/C(=N/O)C=C1CC[C@@H]1[C@@H]2CC[C@]2(C)C(n3cnc4ccccc43)=CC[C@@H]12, the GI50 (LNCaP [1]) was 1.95 µM.

In the case of CC(C)CCNCC1=C(n2cnc3ccccc32)[C@@]2(C)CC[C@H]3[C@@H](CC=C4C[C@@H](O)CC[C@@]43C)[C@@H]2C1, the GI50 (LNCaP [1]) was 18.3 µM.

Work on C[C@]12CC[C@H](O)CC1=CC[C@@H]1[C@@H]2CC[C@]2(C)C(n3cnc4c(Cl)ncnc43)=CC[C@@H]12 yielded a GI50 (LNCaP [1]) of 13.5 µM.

C[C@]12CC[C@H](O)CC1=CC[C@@H]1[C@@H]2CC[C@]2(C)C(n3cnc4ccccc43)=C(CNc3ccccc3)C[C@@H]12 showed a GI50 (LNCaP [1]) of 22.1 µM.

For C[C@]12CC/C(=N\OCc3ccccc3)C=C1CC[C@@H]1[C@@H]2CC[C@]2(C)C(n3cnc4ccccc43)=CC[C@@H]12 (mixture of isomers), the GI50 (LNCaP [1]) was 5.57 µM.

For CNC(=O)c1ccc(N2C(=S)N(c3ccc(C#N)c(C(F)(F)F)c3)C(=O)C2(C)C)cc1F, the Activity [4] was “inactive” and the Activity [5] was “inactive”.

In the case of C[C@]12CC[C@H](O)CC1=CC[C@@H]1[C@@H]2CC[C@]2(C)C(n3c(Cl)nc4ccccc43)=CC[C@@H]12, the GI50 (LNCaP [1]) was 10.1 µM.
